Measurements published in ChEMBL document CHEMBL4190329, “Design, Synthesis, and Biological Evaluation of the First c-Met/HDAC Inhibitors Based on Pyridazinone Derivatives” (ACS Med Chem Lett, 2017).
Activity calls are given as the source filed them. The rule behind the calls is not given here.

Columns and labels:
HCT-116 = experiment: Antiproliferative activity against human HCT116 cells after 72 hrs by SRB assay; type: functional, cell-based; conditions: HCT-116, 72 h
EBC-1 = experiment: Antiproliferative activity against human EBC1 cells after 72 hrs by SRB assay; type: functional, cell-based; conditions: EBC-1, 72 h
[1] = biological target: T1, Hepatocyte growth factor receptor (Homo sapiens, UniProt P08581); experiment: Inhibition of recombinant human His-tagged c-Met cytoplasmic domain (956 to 1390 residues) expressed in baculovirus expression system using poly (Glu,Tyr)4:1 as substrate after 60 mins by spectrophotometric analysis
Histone deacetylase 1 [2] = biological target: T2, Histone deacetylase 1 (Homo sapiens, UniProt Q13547); experiment: Inhibition of recombinant human full length HDAC1 expressed in baculovirus infected Sf9 insect cells using biotinylated lysine 9 acetylated histone H3 (1 to 21 residues) as substrate incubated for 5 mins followed by substrate addition measured after 60 mins by HTRF assay
Histone deacetylase 1 [3] = biological target: T2, Histone deacetylase 1; experiment: Potency index, ratio of chidamide IC50 to compound IC50 for recombinant human full length HDAC1 expressed in baculovirus infected Sf9 insect cells
[4] = biological target: T3, Protein deacetylase HDAC6 (Homo sapiens) (UniProt Q9UBN7); experiment: Inhibition of HDAC6 in human EBC1 cells assessed as […] in acetyl alpha-tubulin level at Lys40 at 0.01 to 10 uM after 24 hrs by Western blot analysis; type: cell-based
T3 sequence (whole entry): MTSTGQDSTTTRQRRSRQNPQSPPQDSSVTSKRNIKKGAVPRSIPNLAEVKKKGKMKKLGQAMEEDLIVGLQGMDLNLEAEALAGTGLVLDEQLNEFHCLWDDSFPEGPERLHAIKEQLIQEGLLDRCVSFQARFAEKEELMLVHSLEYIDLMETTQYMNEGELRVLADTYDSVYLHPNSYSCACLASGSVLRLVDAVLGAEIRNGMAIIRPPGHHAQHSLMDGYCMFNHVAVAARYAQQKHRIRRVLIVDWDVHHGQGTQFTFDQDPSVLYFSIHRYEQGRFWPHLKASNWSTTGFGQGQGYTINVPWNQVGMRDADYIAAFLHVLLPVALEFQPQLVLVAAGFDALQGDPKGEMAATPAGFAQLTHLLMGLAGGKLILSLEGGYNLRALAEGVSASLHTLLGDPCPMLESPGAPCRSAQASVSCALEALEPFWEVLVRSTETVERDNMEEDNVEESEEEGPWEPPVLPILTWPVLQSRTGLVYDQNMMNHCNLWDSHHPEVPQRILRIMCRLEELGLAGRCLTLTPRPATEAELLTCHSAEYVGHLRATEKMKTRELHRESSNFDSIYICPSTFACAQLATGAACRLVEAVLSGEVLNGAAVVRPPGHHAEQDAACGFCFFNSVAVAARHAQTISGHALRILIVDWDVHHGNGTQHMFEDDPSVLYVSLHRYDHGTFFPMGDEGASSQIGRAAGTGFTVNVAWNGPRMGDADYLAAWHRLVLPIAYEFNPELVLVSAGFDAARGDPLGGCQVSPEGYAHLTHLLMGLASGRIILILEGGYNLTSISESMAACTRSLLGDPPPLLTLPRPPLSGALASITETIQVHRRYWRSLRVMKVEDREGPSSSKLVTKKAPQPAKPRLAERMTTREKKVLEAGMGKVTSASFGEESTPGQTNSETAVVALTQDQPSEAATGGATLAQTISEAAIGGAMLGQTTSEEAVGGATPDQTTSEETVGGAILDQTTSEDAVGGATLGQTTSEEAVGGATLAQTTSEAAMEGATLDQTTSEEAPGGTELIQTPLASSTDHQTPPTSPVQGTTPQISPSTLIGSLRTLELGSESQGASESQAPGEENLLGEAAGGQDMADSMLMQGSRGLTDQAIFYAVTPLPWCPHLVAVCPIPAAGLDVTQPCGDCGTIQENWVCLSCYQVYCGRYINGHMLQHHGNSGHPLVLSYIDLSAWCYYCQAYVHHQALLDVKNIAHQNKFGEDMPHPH

[5] = biological target: T1, Hepatocyte growth factor receptor; experiment: Inhibition of c-MET in human EBC1 cells assessed as decrease in Akt phosphorylation at Ser473 residues after 24 hrs by Western blot analysis; type: cell-based
Outline: (§1)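 Intact EBC-1 cells were treated with the compound at several concentrations for 24 h. Protein levels were then read by immunoblotting with specific antibodies.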

[6] = biological target: T1, Hepatocyte growth factor receptor; experiment: Inhibition of c-MET in human EBC1 cells assessed as decrease in Erk1/2 phosphorylation at Thr202/Tyr204 residues after 24 hrs by Western blot analysis; type: cell-based; outline: as §1
[7] = biological target: T1, Hepatocyte growth factor receptor; experiment: Inhibition of phosphorylation of c-MET at Tyr1234/1235 residues in human EBC1 cells after 24 hrs by Western blot analysis; type: cell-based; outline: as §1
Histone deacetylase 1 [8] = biological target: T2, Histone deacetylase 1; experiment: Inhibition of HDAC1 in human EBC1 cells assessed as increase in p21 levels at 0.01 to 10 uM after 24 hrs by Western blot analysis; type: cell-based; outline: as §1
Histone deacetylase 1 [9] = biological target: T2, Histone deacetylase 1; experiment: Inhibition of HDAC1 in human EBC1 cells assessed as increase in acetyl-Histone H3 levels at Lys9/Lys14 residues at 0.01 to 10 uM after 24 hrs by Western blot analysis; type: cell-based; outline: as §1

T1 sequence (P08581 whole entry, the tested form may be a part): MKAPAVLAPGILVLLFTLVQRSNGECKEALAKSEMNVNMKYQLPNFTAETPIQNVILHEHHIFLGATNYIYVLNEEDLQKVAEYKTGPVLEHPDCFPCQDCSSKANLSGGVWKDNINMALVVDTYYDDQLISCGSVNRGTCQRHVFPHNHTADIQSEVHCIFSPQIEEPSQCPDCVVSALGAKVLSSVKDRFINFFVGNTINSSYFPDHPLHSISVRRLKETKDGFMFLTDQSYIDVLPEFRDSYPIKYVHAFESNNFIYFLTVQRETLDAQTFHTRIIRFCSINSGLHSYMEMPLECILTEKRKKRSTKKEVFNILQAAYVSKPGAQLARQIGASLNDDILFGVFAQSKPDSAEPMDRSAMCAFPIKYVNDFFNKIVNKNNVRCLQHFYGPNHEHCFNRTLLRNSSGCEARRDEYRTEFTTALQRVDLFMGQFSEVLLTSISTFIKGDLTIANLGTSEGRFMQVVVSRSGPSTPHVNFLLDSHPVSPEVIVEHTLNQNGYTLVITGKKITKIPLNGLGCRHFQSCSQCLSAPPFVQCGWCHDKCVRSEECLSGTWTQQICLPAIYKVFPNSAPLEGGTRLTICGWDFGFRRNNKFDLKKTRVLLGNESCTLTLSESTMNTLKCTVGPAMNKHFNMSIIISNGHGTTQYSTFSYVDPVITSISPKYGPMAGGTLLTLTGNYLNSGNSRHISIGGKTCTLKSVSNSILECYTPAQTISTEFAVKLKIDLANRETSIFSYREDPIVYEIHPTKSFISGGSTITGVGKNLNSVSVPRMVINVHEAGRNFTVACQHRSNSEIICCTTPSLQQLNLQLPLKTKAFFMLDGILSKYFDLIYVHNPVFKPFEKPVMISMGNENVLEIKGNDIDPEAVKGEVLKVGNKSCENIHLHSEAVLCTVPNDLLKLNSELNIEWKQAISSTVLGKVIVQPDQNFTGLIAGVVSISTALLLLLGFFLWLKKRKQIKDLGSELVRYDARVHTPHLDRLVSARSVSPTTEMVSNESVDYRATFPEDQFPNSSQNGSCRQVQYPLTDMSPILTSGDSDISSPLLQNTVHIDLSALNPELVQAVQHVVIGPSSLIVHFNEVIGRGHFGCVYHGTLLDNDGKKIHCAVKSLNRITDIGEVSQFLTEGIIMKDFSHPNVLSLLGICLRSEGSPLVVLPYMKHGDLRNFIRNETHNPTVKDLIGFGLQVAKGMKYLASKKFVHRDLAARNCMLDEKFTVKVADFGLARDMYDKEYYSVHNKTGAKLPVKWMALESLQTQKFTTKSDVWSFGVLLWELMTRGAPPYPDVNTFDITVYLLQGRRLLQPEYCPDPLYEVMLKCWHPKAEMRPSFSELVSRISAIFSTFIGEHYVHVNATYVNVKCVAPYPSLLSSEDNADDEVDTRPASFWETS
T2 sequence (Q13547 whole entry, the tested form may be a part): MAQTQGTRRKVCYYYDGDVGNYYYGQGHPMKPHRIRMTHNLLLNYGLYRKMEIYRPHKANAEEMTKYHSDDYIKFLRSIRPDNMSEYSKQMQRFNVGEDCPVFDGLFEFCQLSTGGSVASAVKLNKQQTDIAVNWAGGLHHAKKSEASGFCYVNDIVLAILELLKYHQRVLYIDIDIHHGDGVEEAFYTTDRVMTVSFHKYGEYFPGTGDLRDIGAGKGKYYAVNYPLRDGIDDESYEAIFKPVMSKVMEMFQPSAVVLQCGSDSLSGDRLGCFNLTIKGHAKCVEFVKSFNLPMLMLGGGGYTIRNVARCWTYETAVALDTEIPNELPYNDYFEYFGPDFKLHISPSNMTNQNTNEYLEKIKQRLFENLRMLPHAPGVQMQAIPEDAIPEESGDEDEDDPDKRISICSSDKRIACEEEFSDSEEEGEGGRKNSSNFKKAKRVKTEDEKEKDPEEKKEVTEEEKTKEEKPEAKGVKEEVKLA

Row | Compound | IC50 (HCT-116) [nM] | IC50 (EBC-1) [nM] | IC50 [1] [nM] | IC50 (Histone deacetylase 1 [2]) [nM] | Ratio IC50 (Histone deacetylase 1 [3]) | inhibition [4] | inhibition [5] | inhibition [6] | inhibition [7] | inhibition (Histone deacetylase 1 [8]) | inhibition (Histone deacetylase 1 [9])
1 | Cn1cc(-c2ccc(=O)n(CCOc3ccnc4cc(OCCCC(=O)NO)ccc34)n2)cn1 | > 10000 | 870 | 1 | > 1000 |  |  |  |  |  |  | 
2 | Cn1cc(-c2ccc(=O)n(CCOc3ccnc4cc(OCc5ccc(C(=O)Nc6ccccc6N)cc5)ccc34)n2)cn1 | 1800 | 42 | 0.44 | 156 |  |  |  |  |  |  | 
3 | Cn1cc(-c2ccc(=O)n(CCOc3ccnc4cc(OCc5ccc(/C=C/C(=O)Nc6ccccc6N)cc5)ccc34)n2)cn1 | > 10000 | 490 | 1.1 | > 1000 |  |  |  |  |  |  | 
4 | Cn1cc(-c2ccc(=O)n(CCOc3ccnc4cc(OCCCOc5ccc(C(=O)Nc6ccccc6N)nc5)ccc34)n2)cn1 | 1300 | 58 | 0.71 | 38 | 4 | inactive | Dose-dependent effect | Dose-dependent effect | Dose-dependent effect | Active | Active
5 | Cn1cc(-c2ccc(=O)n(CCOc3ccnc4cc(OCCCCCC(=O)Nc5ccccc5N)ccc34)n2)cn1 | 7000 | 370 | 0.96 | 221 |  |  |  |  |  |  | 
6 | Cn1cc(-c2ccc(=O)n(CCOc3ccnc4cc(C(=O)Nc5ccccc5N)ccc34)n2)cn1 | > 10000 | > 10000 | 37 | > 1000 |  |  |  |  |  |  | 
7 | O=c1ccc(-n2ccc3ccc(F)cc32)nn1CCOc1ccnc2cc(OCCCN3CCOCC3)ccc12 | > 10000 | 60 | 0.84 | > 1000 |  |  |  |  |  |  | 
8 | CNC(=O)CCCCCOc1ccc2c(OCCn3nc(-c4cnn(C)c4)ccc3=O)ccnc2c1 | > 10000 | 79 | 1.2 | > 1000 |  |  |  |  |  |  | 
9 | Cn1cc(-c2ccc(=O)n(CCOc3ccnc4cc(-c5ccc(C(=O)Nc6ccccc6N)s5)ccc34)n2)cn1 | > 10000 | 120 | 1.3 | 467 |  |  |  |  |  |  | 
10 | Cn1cc(-c2ccc(=O)n(CCOc3ccnc4cc(Nc5ccc(C(=O)Nc6ccccc6N)nc5)ccc34)n2)cn1 | > 10000 | 450 | 3.7 | 129 |  |  |  |  |  |  | 
11 | Cn1cc(-c2ccc(=O)n(CCOc3ccnc4cc(OCCCCCC(=O)NO)ccc34)n2)cn1 | > 10000 | 460 | 0.73 | 216 |  |  |  |  |  |  | 
12 | Cn1cc(-c2ccc(=O)n(CCOc3ccnc4cc(OCc5ccc(/C=C/C(=O)Nc6ccccc6N)nc5)ccc34)n2)cn1 | 7900 | 46 | 0.63 | 625 |  |  |  |  |  |  | 
13 | CC(=O)CCCCCOc1ccc2c(OCCn3nc(-c4cnn(C)c4)ccc3=O)ccnc2c1 | > 10000 | 25 | 1 | > 1000 |  |  |  |  |  |  | 
14 | Cn1cc(-c2ccc(=O)n(CCOc3ccnc4cc(OCCCCCCC(=O)NO)ccc34)n2)cn1 | > 10000 | 210 | 0.54 | 18 |  |  |  |  |  |  | 
15 | Cn1cc(-c2ccc(=O)n(CCOc3ccnc4cc(OCCCCC(=O)NO)ccc34)n2)cn1 | > 10000 | 370 | 0.96 | > 1000 |  |  |  |  |  |  | 
16 | Cn1cc(-c2ccc(=O)n(CCOc3ccnc4cc(OCCCCCS)ccc34)n2)cn1 | > 10000 | 640 | 1.5 | 329 |  |  |  |  |  |  | 
17 | Nc1cc(F)ccc1NC(=O)c1ccc(CNC(=O)/C=C/c2cccnc2)cc1 [TUCIDINOSTAT] | 7800 | 2900 |  |  |  |  |  |  |  |  | 
18 | Cn1cc(-c2ccc(=O)n(CCOc3ccnc4cc(OCc5ccc(CCC(=O)Nc6ccccc6N)cc5)ccc34)n2)cn1 | > 10000 | 210 | 5.1 | > 1000 |  |  |  |  |  |  | 
